The results in this text go back to ChEMBL document CHEMBL1649333, “In vivo efficacy of simulated human dosing regimens of prolonged-infusion doripenem against carbapenemase- producing Klebsiella pneumoniae” (2010).

A short description of assay [1]: fT>MIC in Klebsiella pneumoniae isolate KPC 361 infected in human at 1 g administered as 4 hrs infusion every 8 hrs. It counts as functional.
Assay [2] can be described thus: fT>MIC in Klebsiella pneumoniae isolate KPC 360 infected in human at 2 g administered as 4 hrs infusion every 8 hrs. It counts as functional.
The nature of assay [3]: fT>MIC in Klebsiella pneumoniae isolate KPC 361 infected in human at 2 g administered as 4 hrs infusion every 8 hrs. The class given is functional.
Assay [4] deals with Klebsiella pneumoniae. Description: Antimicrobial activity against Klebsiella pneumoniae isolate KPC 356 in immunocompetent mouse thigh infection model assessed as reduction in bacterial load in mouse thigh at 1 g after 24 hrs. It counts as functional, Thigh muscle. In short, it runs like this:
(§1)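 Immunocompetent ICR mouse thigh model. Uranyl nitrate 5 mg/kg i.p. on day −3, no cyclophosphamide. Thighs inoculated i.m. with ~10⁸ CFU. From 2 h, s.c. doripenem regimens simulating human 1 or 2 g q8h 4-h infusions, given as three 8-h intervals; saline controls. Thighs homogenized in saline and plated at 24 h; change in log₁₀ CFU relative to 0-h untreated mice.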

Assay [5] in a line: fT>MIC in Klebsiella pneumoniae isolate KPC 354 infected in human at 1 g administered as 4 hrs infusion every 8 hrs. It counts as functional.
Assay [6] has as its system Klebsiella pneumoniae. The assay is described as follows: Antimicrobial activity against Klebsiella pneumoniae isolate KPC 361 by Etest. The class given is functional. In short, it runs like this:
(§2)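 Etest on each clinical isolate, run in triplicate and read per the manufacturer's instructions; the modal MIC is reported. Quality control strain P. aeruginosa ATCC 27853. Isolates stored at −80°C in double-strength skim milk and subcultured twice on Trypticase soy agar with 5% sheep blood at 35°C before testing.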

Assay [7] relates to Klebsiella pneumoniae. Description: Antimicrobial activity against Klebsiella pneumoniae isolate KPC 357 in immunocompromized mouse thigh infection model assessed as decrease in bacterial density in mouse thigh at 1 g after 24 hrs. The class given is functional, Thigh muscle. The method in brief: (§3)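 Neutropenic murine thigh model. Cyclophosphamide 150 and 100 mg/kg i.p. at 4 and 1 days pre-inoculation. Uranyl nitrate 5 mg/kg i.p. at day −3 for renal impairment. Each thigh injected i.m. with ~10⁶ CFU/ml, 0.1 ml. At 2 h, s.c. doripenem regimens simulating human fT>MIC for 1 or 2 g q8h 4-h infusion; saline controls. Thighs plated at 24 h; Δlog₁₀ CFU vs 0-h controls; stasis <1 log change.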

The test system of assay [8] is Klebsiella pneumoniae. Description: Antimicrobial activity against Klebsiella pneumoniae isolate KPC 356 by Etest. The class given is functional. In short, it runs like this: as §2
In assay [9] the test system is Klebsiella pneumoniae. Description: Antimicrobial activity against Klebsiella pneumoniae isolate KPC 354 by Etest. It counts as functional. The method in brief:
as §2

The test system of assay [10] is Klebsiella pneumoniae. The assay is described as follows: Antimicrobial activity against Klebsiella pneumoniae isolate KPC 359 by broth microdilution method. It counts as functional. In short, it runs like this: (§4)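 Clinical KPC-producing isolate, stored at −80°C in double-strength skim milk, subcultured twice on Trypticase soy agar with 5% sheep blood at 35°C. MIC by broth microdilution per CLSI methods, run in triplicate, modal MIC reported; quality control strain PSA 27853 included.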

Assay [11] relates to Klebsiella pneumoniae. The assay is described as follows: Antimicrobial activity against Klebsiella pneumoniae isolate KPC 354 in immunocompromized mouse thigh infection model assessed as decrease in bacterial density in mouse thigh at 1 g after 24 hrs. The class given is functional, Thigh muscle. The method in brief:
as §3

The subject of assay [12] is Klebsiella pneumoniae. Description: Antimicrobial activity against Klebsiella pneumoniae isolate KPC 359 by Etest. The class given is functional. In short, it runs like this: as §2
The nature of assay [13]: fT>MIC in Klebsiella pneumoniae isolate KPC 360 infected in human at 1 g administered as 4 hrs infusion every 8 hrs. It counts as functional.
Assay [14] concerns Klebsiella pneumoniae. The assay is described as follows: Antimicrobial activity against Klebsiella pneumoniae isolate KPC 361 in immunocompromized mouse thigh infection model assessed as reduction in bacterial load in mouse thigh at 1 g after 24 hrs. The class given is functional, organism-based. The settings on record: Thigh muscle. In short, it runs like this:
as §3

Assay [15] has as its system Klebsiella pneumoniae. Description: Antimicrobial activity against Klebsiella pneumoniae isolate KPC 359 in immunocompetent mouse thigh infection model assessed as reduction in bacterial load in mouse thigh at 2 g after 24 hrs. It counts as functional, Thigh muscle. In short, it runs like this:
as §1

In assay [16] the test system is Klebsiella pneumoniae. Description: Antimicrobial activity against Klebsiella pneumoniae isolate KPC 356 in immunocompetent mouse thigh infection model assessed as reduction in bacterial load in mouse thigh at 2 g after 24 hrs. It counts as functional, Thigh muscle. In short, it runs like this: as §1
Assay [17] is described as follows: fT>MIC in Klebsiella pneumoniae isolate KPC 359 infected in human at 1 g administered as 4 hrs infusion every 8 hrs. The class given is functional.
In assay [18] the test system is Klebsiella pneumoniae. The assay is described as follows: Antimicrobial activity against Klebsiella pneumoniae isolate KPC 361 by broth microdilution method. It counts as functional. In short, it runs like this:
(§5)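 MIC by CLSI broth microdilution, triplicate determinations, modal value reported. QC strain P. aeruginosa 27853. Isolates kept frozen at −80°C in skim milk and subcultured twice on blood agar (TSA + 5% sheep blood) at 35°C before use.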

Assay [19] has as its system Klebsiella pneumoniae. The assay is described as follows: Antimicrobial activity against Klebsiella pneumoniae isolate KPC 356 by broth microdilution method. It counts as functional. The method in brief: as §5
A general note: Broth dilution looks for growth in wells or tubes with falling amounts of substance.

Assay [20] in a line: fT>MIC in Klebsiella pneumoniae isolate KPC 353 infected in human at 2 g administered as 4 hrs infusion every 8 hrs. The class given is functional.
The subject of assay [21] is Klebsiella pneumoniae. Description: Antimicrobial activity against Klebsiella pneumoniae isolate KPC 353 by Etest. The class given is functional. The method in brief:
as §2

Assay [22] relates to Klebsiella pneumoniae. The assay is described as follows: Antimicrobial activity against Klebsiella pneumoniae isolate KPC 354 by broth microdilution method. It counts as functional. The method in brief: as §5
For assay [23], the system named is Klebsiella pneumoniae. The assay is described as follows: Antimicrobial activity against Klebsiella pneumoniae isolate KPC 357 by broth microdilution method. The class given is functional. The method in brief:
as §5

Assay [24] relates to Klebsiella pneumoniae. The assay is described as follows: Antimicrobial activity against Klebsiella pneumoniae isolate KPC 361 in immunocompromized mouse thigh infection model assessed as reduction in bacterial load in mouse thigh at 2 g after 24 hrs. The class given is functional, organism-based. The settings on record: Thigh muscle. The method in brief: as §3
Assay [25] can be described thus: fT>MIC in Klebsiella pneumoniae isolate KPC 354 infected in human at 2 g administered as 4 hrs infusion every 8 hrs. The class given is functional.
The test system of assay [26] is Klebsiella pneumoniae. Description: Bacteriostatic activity against Klebsiella pneumoniae isolate KPC 359 in immunocompromized mouse thigh infection model at 2 g after 24 hrs. It counts as functional, organism-based. The following applies: Thigh muscle. The method in brief: as §3
The nature of assay [27]: fT>MIC in Klebsiella pneumoniae isolate KPC 359 infected in human at 2 g administered as 4 hrs infusion every 8 hrs. The class given is functional.
Assay [28] concerns Klebsiella pneumoniae. The assay is described as follows: Antimicrobial activity against Klebsiella pneumoniae isolate KPC 353 by broth microdilution method. It counts as functional. In short, it runs like this:
as §5

In assay [29] the test system is Klebsiella pneumoniae. Description: Antimicrobial activity against Klebsiella pneumoniae isolate KPC 353 in immunocompromized mouse thigh infection model assessed as decrease in bacterial density in mouse thigh at 1 g after 24 hrs. It counts as functional, Thigh muscle. In short, it runs like this:
as §3

The nature of assay [30]: fT>MIC in Klebsiella pneumoniae isolate KPC 357 infected in human at 2 g administered as 4 hrs infusion every 8 hrs. The class given is functional.
Assay [31] in a line: fT>MIC in Klebsiella pneumoniae isolate KPC 357 infected in human at 1 g administered as 4 hrs infusion every 8 hrs. The class given is functional.
In assay [32] the test system is Klebsiella pneumoniae. Description: Antimicrobial activity against Klebsiella pneumoniae isolate KPC 360 by broth microdilution method. It counts as functional. The method in brief:
as §4

The subject of assay [33] is Klebsiella pneumoniae. Description: Antimicrobial activity against Klebsiella pneumoniae isolate KPC 356 in immunocompromized mouse thigh infection model assessed as decrease in bacterial density in mouse thigh at 1 g after 24 hrs. The class given is functional, Thigh muscle. In short, it runs like this:
as §3

The subject of assay [34] is Klebsiella pneumoniae. Description: Antimicrobial activity against Klebsiella pneumoniae isolate KPC 357 by Etest. It counts as functional. In short, it runs like this: as §2
Assay [35] has as its system Klebsiella pneumoniae. The assay is described as follows: Antimicrobial activity against Klebsiella pneumoniae isolate KPC 360 by Etest. The class given is functional. The method in brief:
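Clinical KPC-producing isolate stored at −80°C in double-strength skim milk and subcultured twice on blood agar (5% sheep blood) at 35°C before testing. Etest strip MIC read per manufacturer's interpretation, run in triplicate, modal value reported; quality control strain PSA 27853 included.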

Assay [36] is described as follows: fT>MIC in Klebsiella pneumoniae isolate KPC 353 infected in human at 1 g administered as 4 hrs infusion every 8 hrs. The class given is functional.
Assay [37] relates to Klebsiella pneumoniae. The assay is described as follows: Antimicrobial activity against Klebsiella pneumoniae isolate KPC 354 in immunocompetent mouse thigh infection model assessed as reduction in bacterial load in mouse thigh at 1 g after 24 hrs. It counts as functional, Thigh muscle. The method in brief: as §1
Assay [38] is described as follows: fT>MIC in Klebsiella pneumoniae isolate KPC 356 infected in human at 2 g administered as 4 hrs infusion every 8 hrs. The class given is functional.
Assay [39] is described as follows: fT>MIC in Klebsiella pneumoniae isolate KPC 356 infected in human at 1 g administered as 4 hrs infusion every 8 hrs. The class given is functional.
Assay [40] concerns Klebsiella pneumoniae. The assay is described as follows: Antimicrobial activity against Klebsiella pneumoniae isolate KPC 354 in immunocompetent mouse thigh infection model assessed as reduction in bacterial load in mouse thigh at 2 g after 24 hrs. It counts as functional, Thigh muscle. In short, it runs like this:
as §1

Assay [41] relates to Klebsiella pneumoniae. Description: Antimicrobial activity against Klebsiella pneumoniae. The class given is functional.

≈ marks a conversion by molar mass, not a printed value. Calls of active or inactive are those of the source. No cut-off for these calls is given here.

Turning to `C[C@@H](O)[C@H]1C(=O)N2C(C(=O)O)=C(S[C@@H]3CN[C@H](CNS(N)(=O)=O)C3)[C@H](C)[C@H]12` [DORIPENEM], the “fT>MIC” value in [1] is on record as 0%; in [2], 52.5%; in assay [3], 0%; in [5], 70%; in assay [13], 0%; in assay [17], 0%. Moreover, the “fT>MIC” value worked out at 82.5% in [20]; 82.5% in assay [25]; 52.5% in assay [27]; 70% in [30]; 52.5% in [31]; 70% in [36]. Further, the “fT>MIC” value was determined as 70% in assay [38] and 52.5% in [39]. The log10cfu in [4] is on record as 1; in assay [7], 0.02; in assay [11], 0.02; in assay [15] it was 1; in assay [16] it was 1; in assay [29] it was 0.02. In addition, the log10cfu came out at 0.02 in assay [33], 1 in [37] and 1 in assay [40]. Moreover, the minimum inhibitory concentration (MIC) (in general, the least concentration at which growth counts as inhibited) in assay [6] was > 32 µg/mL; in assay [8] it was 12 µg/mL (≈ 28.5 µM); in assay [9], 4 µg/mL (≈ 9.51 µM); in [10], 16 µg/mL (≈ 38 µM); in assay [12] it was > 32 µg/mL; in [18], 32 µg/mL (≈ 76.1 µM). Further, the MIC in assay [19] is 8 µg/mL (≈ 19 µM); in assay [21], 3 µg/mL (≈ 7.13 µM); in [22], 4 µg/mL (≈ 9.51 µM); in assay [23], 8 µg/mL (≈ 19 µM); in assay [28], 4 µg/mL (≈ 9.51 µM); in assay [32], 16 µg/mL (≈ 38 µM). The MIC in assay [34] was determined as 6 µg/mL (≈ 14.3 µM); in assay [35] it was 16 µg/mL (≈ 38 µM). The result in [14] and in assay [24] was inactive. Also, the result in assay [26] was Active.

`C[C@@H](O)[C@H]1C(=O)N2C(C(=O)O)=C(S[C@@H]3CN[C@H](C(=O)N(C)C)C3)[C@H](C)[C@H]12` [MEROPENEM]: the lowest concentration to inhibit growth in [41] (MIC) was 2 µg/mL (≈ 5.22 µM).
